Consider three compounds from ChEMBL document CHEMBL4433264, “Novel hydrophilic galactose-conjugated chlorin e6 derivatives for photodynamic therapy and fluorescence imaging” (Bioorg Med Chem Lett, 2019).

For one series, the system named is HeLa. In words: Phototoxicity in human HeLa cells assessed as reduction in cell viability in presence of irradiation with LED light at 12 J/cm2. It counts as functional, cell-based. The note with it: light or radiation study. The method, boiled down: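 HeLa cells were cultured in DMEM/F12 with 10% FBS, antibiotic-free, at 37 °C and 5% CO2. Compound-treated cells were irradiated with a 660 nm LED at 12 J/cm2. Viable cells were quantified by FMCA using 10 independent microcultures per concentration. Grubbs criterion removed artifacts before IC50 was calculated from concentration versus survival index (±SE).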

A short description of series [1]: Aqueous solubility of the compound by UV spectroscopy. Type of series: physicochemical. The note with it: buffer.
Series [2] in a line: Drug penetration in human HeLa cells at 10 uM measured after 40 mins by fluorescence microscopy. It counts as ADME, cell-based. The method, boiled down: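 HeLa cells were incubated for 40 min with compound at 10 μM, alongside untreated cells. Uptake was judged by intracellular red fluorescence under fluorescence microscopy, paired with light micrographs of the same fields.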

Series [3] is described as follows: Dark toxicity in human HeLa cells assessed as reduction in cell viability. Type of series: cell-based. The method, boiled down: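 HeLa cells were grown in DMEM/F12 with 10% FBS, without antibiotics, at 37 °C and 5% CO2, and exposed to compound without irradiation. Live cells were counted by fluorometric microculture cytotoxicity assay (FMCA), with 10 independent microcultures per concentration. Outliers were screened by Grubbs criterion, and IC50 was derived from concentration versus survival index (±SE).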

Series [4] is described as follows: Potency index, ratio of IC50 for dark toxicity in human HeLa cells to IC50 for phototoxicity in human HeLa cells in presence of irradiation with LED light at 12 J/cm2. Type of series: cell-based. The note with it: read-out: Ratio IC50. A digest of the protocol:
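The index is dark IC50 divided by photoinduced IC50 in HeLa cells. Both IC50 values come from FMCA viability readings (10 microcultures per concentration, Grubbs outlier check, fit of concentration versus survival index). The phototoxicity arm used 660 nm LED irradiation at 12 J/cm2.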

A word on the IC50: it is the concentration needed to halve the response being measured. With `C=Cc1c(C)c2cc3nc(c(CC(=O)OC)c4[nH]c(cc5nc(cc1[nH]2)C(C)=C5CC)c(C)c4C(=O)NCCN(C[C@H]1OC(O)[C@H](O)[C@@H](O)[C@H]1O)C[C@H]1OC(O)[C@H](O)[C@@H](O)[C@H]1O)[C@@H](CCC(=O)OC)[C@@H]3C` (some centres undefined), the IC50 in the series on HeLa was 1.11 µM; in series [3] it was 6.1 µM. Besides, in series [1], the solubility result was “Soluble”. The Drug uptake result in series [2] is recorded as “Active”.
For the compound `C=Cc1c(C)c2cc3nc(c(CC(=O)OC)c4[nH]c(cc5nc(cc1[nH]2)C(C)=C5CC)c(C)c4C(=O)NCCN(C[C@H]1OC(O)[C@H](O)[C@@H](O)[C@H]1O)C[C@H]1OC(O)[C@H](O)[C@@H](O)[C@H]1O)[C@@H](CCC(=O)NCCN(C[C@H]1OC(O)[C@H](O)[C@@H](O)[C@H]1O)C[C@H]1OC(O)[C@H](O)[C@@H](O)[C@H]1O)[C@@H]3C` (some centres undefined), in series [4], the selectivity ratio is 38. Also, the IC50 stood at 1.57 µM in the series on HeLa and 59.6 µM in series [3]. Further, the solubility entry in series [1] is reported as “Soluble”. The Drug uptake entry in series [2] was “Active”.
As for `C=Cc1c(C)c2cc3nc(c(CC(=O)OC)c4[nH]c(cc5nc(cc1[nH]2)C(C)=C5CC)c(C)c4C(=O)NCCN(C[C@H]1OC(O)[C@H](O)[C@@H](O)[C@H]1O)C[C@H]1OC(O)[C@H](O)[C@@H](O)[C@H]1O)[C@@H](CCC(=O)O)[C@@H]3C` (some centres undefined), the selectivity ratio in series [4] was found to be 31. The IC50 in the series with HeLa amounted to 1.24 µM; in series [3], 39 µM. The solubility result in series [1] is “Soluble”. In series [2], the Drug uptake entry was “Active”.
